# Measurements reported in PMC9293670 (Acta Pharmaceutica Sinica. B, 2022).
# Tests used:
# [1] = target: PDE8A1 (480–820) (Homo sapiens, UniProt O60658); assay: PDE8A inhibition, 3H-cAMP radiometric enzyme assay; assay type: biochemical
# Summary of the method: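 Recombinant PDE8A1 (480–820) was expressed in E. coli BL21 (DE3), denatured in guanidine, refolded, and purified on Ni-NTA, hydroxyapatite, Q-Sepharose and gel filtration. ³H-cAMP (~20,000 cpm/assay) was reacted in Tris-HCl 20 mmol/L pH 7.5, MnCl₂ 10 mmol/L and DTT 1 mmol/L at 25 °C for 15 min. Reactions were stopped with ZnSO₄ then Ba(OH)₂, and supernatant ³H-cAMP was scintillation-counted. IC50 came from nonlinear regression over ≥8 concentrations, with each test run ≥3 times.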
# [2] = Metabolic stability in rat liver microsomes; assay type: in vitro ADME
# PDE8A1 (480–820), sequence (O60658 480-820): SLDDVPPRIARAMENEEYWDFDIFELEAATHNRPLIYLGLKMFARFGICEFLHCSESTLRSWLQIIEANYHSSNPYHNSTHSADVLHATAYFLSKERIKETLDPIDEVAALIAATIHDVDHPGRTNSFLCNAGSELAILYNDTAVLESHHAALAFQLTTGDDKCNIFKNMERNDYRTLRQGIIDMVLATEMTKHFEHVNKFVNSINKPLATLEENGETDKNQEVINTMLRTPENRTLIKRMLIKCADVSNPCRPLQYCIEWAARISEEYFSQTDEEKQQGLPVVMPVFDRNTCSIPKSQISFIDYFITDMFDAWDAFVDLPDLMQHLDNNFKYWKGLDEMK
SMILES,IC50 [1] [nM],half-life [2] [min]
CC(C)c1cc(Cn2cnc3c(N)nc(Cl)nc32)cc(OCC(F)F)c1 [Compound 16],4.6 ± 0.6,6
Nc1nc(Cl)nc2c1ncn2Cc1cc(OCc2ccccc2)cc(OCC(F)F)c1 [Compound 21],597 ± 61,
COc1cc(Cn2cnc3c(N)nc(Cl)nc32)cc(OCC(F)F)c1 [Compound 13],591 ± 11,
Nc1nc(Cl)nc2c1ncn2Cc1cc(OCC(F)F)cc(OCC2CC2)c1 [Compound 19],40 ± 1,
CC(C)Oc1cc(Cn2cnc3c(N)nc(Cl)nc32)cc(OCC(F)F)c1 [Compound 17],5 ± 0.3,16
Nc1nc(Cl)nc2c1ncn2Cc1cc(OCC(F)F)cc(-c2ccco2)c1 [Compound 25],13 ± 2,
Nc1nc(Cl)nc2c1ncn2Cc1cc(F)cc(OCC(F)F)c1 [Compound 11],51 ± 3,
Nc1nc(Cl)nc2c1ncn2Cc1cc(OCC(F)F)cc(-c2ccncc2)c1 [Compound 22],3.1 ± 0.2,8

# Continued, values first:
IC50 [1] [nM],half-life [2] [min],SMILES
52 ± 5,,COCCOc1cc(Cn2cnc3c(N)nc(Cl)nc32)cc(OCC(F)F)c1 [Compound 20]
20 ± 2,,Nc1nc(Cl)nc2c1ncn2Cc1cc(OCC(F)F)cc(OC2CCC2)c1 [Compound 18]
593 ± 69,,CCOc1cc(Cn2cnc3c(N)nc(Cl)nc32)cc(OCC(F)F)c1 [Compound 14]
193 ± 17,,Nc1nc(Cl)nc2c1ncn2Cc1cc(O)cc(OCC(F)F)c1 [Compound 12]
4.8 ± 0.3,39,Nc1nc(Cl)nc2c1ncn2Cc1cc(OCC(F)F)cc(-c2cccnc2)c1 [Compound 23]
